Experimental data: ChEMBL document CHEMBL1126670, “Cyclic peptides as selective tachykinin antagonists” (J Med Chem, 1993)
Where a SMILES comes first, the peptide text is derived from it.

Legend:
Conditions in all cases: read-out: pA2 (converted)
Substance-K receptor = molecular target: T1, Substance-K receptor (Rattus norvegicus, UniProt P16610); test: Inhibition of eledoisin binding to NK-2 receptor in rat vas deferens
T1 sequence (P16610 whole entry): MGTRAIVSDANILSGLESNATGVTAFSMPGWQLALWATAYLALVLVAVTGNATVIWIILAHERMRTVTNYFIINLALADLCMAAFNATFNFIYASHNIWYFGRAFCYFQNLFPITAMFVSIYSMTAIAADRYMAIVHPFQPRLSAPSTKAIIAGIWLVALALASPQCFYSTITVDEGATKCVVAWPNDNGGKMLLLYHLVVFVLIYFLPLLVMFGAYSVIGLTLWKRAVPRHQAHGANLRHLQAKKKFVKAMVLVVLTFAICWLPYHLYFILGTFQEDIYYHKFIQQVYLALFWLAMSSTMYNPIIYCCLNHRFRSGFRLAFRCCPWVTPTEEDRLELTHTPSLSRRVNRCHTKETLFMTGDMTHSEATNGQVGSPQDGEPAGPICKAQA
Procedure, shortened: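 Vas deferens from Sprague-Dawley rats (200–300 g), electrically stimulated contractions with supramaximal rectangular bipolar pulses. Eledoisin log dose-response curves; antagonism taken from rightward shift. pA2 by Schild regression over three or more antagonist concentrations, or apparent pA2 from one antagonist concentration via the standard Schild equation assuming unit slope.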

Substance-P receptor = Substance-P receptor (Cavia porcellus, UniProt P30547); test: Tested for antagonist activity toward NK-1 receptor in guinea pig ileum against the agonist eledoisin (mean +/-, n=4); assay type: functional, tissue-based
Sequence of Substance-P receptor (P30547 whole entry): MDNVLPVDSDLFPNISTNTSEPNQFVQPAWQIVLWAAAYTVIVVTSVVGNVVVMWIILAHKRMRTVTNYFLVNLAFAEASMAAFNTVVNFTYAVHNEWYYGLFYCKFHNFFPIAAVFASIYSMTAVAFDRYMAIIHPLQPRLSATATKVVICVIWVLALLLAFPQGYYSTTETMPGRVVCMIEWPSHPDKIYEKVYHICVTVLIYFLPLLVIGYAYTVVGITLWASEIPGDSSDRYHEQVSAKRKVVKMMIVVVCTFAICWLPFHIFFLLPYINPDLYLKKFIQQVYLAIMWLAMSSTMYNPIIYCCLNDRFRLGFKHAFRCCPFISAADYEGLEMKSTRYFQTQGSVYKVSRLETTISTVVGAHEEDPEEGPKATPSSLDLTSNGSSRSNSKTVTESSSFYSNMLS
Procedure, shortened: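 Guinea pig (male Dunkin-Hartley, 300–400 g) small-intestine longitudinal muscle, isometric contraction in Krebs-Henseleit at 37 °C with atropine, mepyramine, methysergide (each 5 μM) and indomethacin (1 μM). Antagonism measured as rightward shift of log dose-response curves to eledoisin. pA2 from Schild regression (least squares, three or more antagonist concentrations, three or more observations each), or apparent pA2 at a single concentration assuming unit slope (mean of 3–4 observations).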

Neuromedin-K receptor = molecular target: T2, Neuromedin-K receptor (Rattus norvegicus, UniProt P16177); test: Tested for antagonist activity toward NK-3 receptor in rat portal vein against the agonist eledoisin (mean +/-, n=4); assay type: functional
T2 sequence (P16177 whole entry): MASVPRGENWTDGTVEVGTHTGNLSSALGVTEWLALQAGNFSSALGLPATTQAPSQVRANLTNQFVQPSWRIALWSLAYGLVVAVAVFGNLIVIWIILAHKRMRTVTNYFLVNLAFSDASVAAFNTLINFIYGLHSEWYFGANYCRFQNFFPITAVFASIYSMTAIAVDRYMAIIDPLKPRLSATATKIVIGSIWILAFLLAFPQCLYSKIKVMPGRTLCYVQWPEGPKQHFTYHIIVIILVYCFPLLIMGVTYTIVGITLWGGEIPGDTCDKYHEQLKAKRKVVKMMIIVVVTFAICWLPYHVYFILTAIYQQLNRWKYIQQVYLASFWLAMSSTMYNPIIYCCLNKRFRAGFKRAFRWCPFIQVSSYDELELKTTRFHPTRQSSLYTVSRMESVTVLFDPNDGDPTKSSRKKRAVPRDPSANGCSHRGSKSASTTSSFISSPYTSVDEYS
Procedure, shortened: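 Rat portal vein longitudinal strips; frequency and amplitude of myogenic contractions recorded. Antagonist activity derived from rightward shift of eledoisin log dose-response curves. pA2 by Schild regression, least squares, three or more antagonist concentrations, or apparent pA2 at a single antagonist concentration assuming unit slope (mean of three or four observations).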

| SMILES | Kb (Substance-K receptor) [µM] | Kb (Substance-P receptor) [µM] | Kb (Neuromedin-K receptor) [µM] |
| --- | --- | --- | --- |
| CSCC[C@@H]1NC(=O)[C@H](CC(C)C)NC(=O)[C@@H]2CCCN2C(=O)[C@H](Cc2ccccc2)NC(=O)[C@H](Cc2c[nH]c3ccccc23)NC(=O)[C@H](CCC(N)=O)NC1=O | 15.8 |  |  |
| CSCC[C@@H]1NC(=O)[C@H](CC(C)C)N2C=C[C@@H](NC(=O)[C@H](Cc3ccccc3)NC(=O)[C@H](Cc3ccccc3)NC(=O)[C@H](CCC(N)=O)NC1=O)C2=O | 15.8 |  |  |
| CSCC[C@@H]1NC(=O)[C@H](CC(C)C)NC(=O)[C@H](Cc2ccccc2)NC(=O)[C@H](Cc2c[nH]c3ccccc23)NC(=O)[C@H](CCC(N)=O)NC1=O (cyclo(FLMQW)) | 0.631 |  |  |
| CSCC[C@@H]1NC(=O)[C@H](CC(C)C)NC(=O)[C@H]2CCCN2C(=O)[C@H](Cc2ccccc2)NC(=O)[C@H](Cc2c[nH]c3ccccc23)NC(=O)[C@H](CCC(N)=O)NC1=O | 20 |  |  |
| CSCC[C@@H]1NC(=O)[C@H](CC(C)C)NC(=O)CNC(=O)[C@H](Cc2ccccc2)NC(=O)[C@H](Cc2c[nH]c3ccccc23)NC(=O)[C@H](CCC(N)=O)NC1=O (cyclo(FGLMQW)) | 0.00794 | 2 | 7.94 |
| CSCC[C@@H]1NC(=O)[C@H](CC(C)C)N2C=C[C@@H](NC(=O)[C@H](Cc3ccccc3)NC(=O)[C@](C)(c3cccc4ccccc34)NC(=O)[C@H](CCC(N)=O)NC1=O)C2=O | 2.51 |  |  |
